Measured values published in PMC5743405 (International Journal of Oncology, 2017).

Assays:
GPCR receptors = assay: PathHunter β-arrestin gpcrMAX panel, antagonist mode; assay type: cell-based; conditions: summary of Table II
Method in brief: (§1)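 GPCR-ED fusion and β-arrestin-EA fusion; arrestin recruitment restores β-galactosidase, read by chemiluminescence. Antagonist mode uses EC80 agonist challenge. % inhibition = 100 × (1 − (test − vehicle RLU)/(EC80 control − vehicle RLU)). Hit requires >35% inhibition and mean RLU below EC80 RLU − 3 × EC80 SD.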

ADORA3 = assay: PathHunter β-arrestin; assay type: cell-based; conditions: 6 μM
Method in brief: (§2)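 β-Arrestin recruitment assay: the enzyme acceptor is fused to β-arrestin and the ED fragment to the GPCR. Recruitment restores β-galactosidase, read by chemiluminescence. % activity = 100% × (test − vehicle)/(max control ligand − vehicle). % inhibition = 100% × (1 − (test − vehicle)/(EC80 control − vehicle)). An agonist hit needs >30% activity and RLU > baseline + 3×SD. An antagonist hit needs >35% inhibition and RLU < EC80 RLU − 3×SD.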

ADRA1B = assay: PathHunter β-arrestin; assay type: cell-based; conditions: agonist mode, 6 μM
Method in brief: as §2

BDKRB1 = assay: PathHunter β-arrestin; assay type: cell-based; conditions: 6 μM
Method in brief: as §2

C5AR1 = assay: PathHunter β-arrestin; assay type: cell-based; conditions: antagonist mode, 6 μM
Method in brief: as §2

CALCRL-RAMP3 = assay: PathHunter β-arrestin; assay type: cell-based; conditions: antagonist mode, 6 μM
Method in brief: as §2

CALCR-RAMP3 = assay: PathHunter β-arrestin; assay type: cell-based; conditions: antagonist mode, 6 μM
Method in brief: as §2

CCR1 = assay: PathHunter β-arrestin; assay type: cell-based; conditions: antagonist mode, 6 μM
Method in brief: as §2

CCR3 = assay: PathHunter β-arrestin; assay type: cell-based; conditions: 6 μM
Method in brief: as §2

CCR4 = assay: PathHunter β-arrestin; assay type: cell-based; conditions: antagonist mode, 6 μM
Method in brief: (§3)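 Engineered cells express the receptor fused to one β-galactosidase fragment (ED) and β-arrestin fused to the complementing fragment (EA). Receptor activation recruits β-arrestin, which restores enzyme activity, and this is read by chemiluminescence (RLU). Agonist % activity is 100% × (test − vehicle)/(maximal control ligand − vehicle). Antagonist mode is challenged with an EC80 control agonist, and % inhibition is 100% × (1 − (test − vehicle)/(EC80 − vehicle)). Hits require >30% activity or >35% inhibition, plus a 3×SD RLU margin.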

CCR8 = assay: PathHunter β-arrestin; assay type: cell-based; conditions: antagonist mode, 6 μM
Method in brief: as §3

CHRM2 = assay: PathHunter β-arrestin; assay type: cell-based; conditions: 6 μM
Method in brief: as §3

CNR1 = assay: PathHunter β-arrestin; assay type: cell-based; conditions: antagonist mode, 6 μM
Method in brief: as §3

CXCR3 = assay: PathHunter β-arrestin; assay type: cell-based; conditions: 6 μM
Method in brief: as §3

DRD2S = assay: PathHunter β-arrestin; assay type: cell-based; conditions: antagonist mode, 6 μM
Method in brief: as §3

EDNRB = assay: PathHunter β-arrestin; assay type: cell-based; conditions: antagonist mode, 6 μM
Method in brief: as §3

GPR1 = assay: PathHunter β-arrestin; assay type: cell-based; conditions: antagonist mode, 6 μM
Method in brief: (§4)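 Vendor-run (DiscoveRx) PathHunter enzyme fragment complementation. β-Arrestin carries the EA fragment and the receptor carries ED; recruitment restores β-gal activity, read by chemiluminescence (RLU). Agonist % activity = vehicle-subtracted RLU relative to max control ligand (gpcrMAX) or to vehicle (orphanMAX). Antagonist % inhibition = 100% × (1 − vehicle-subtracted sample RLU / vehicle-subtracted EC80 agonist control RLU).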

GPR119 = assay: PathHunter β-arrestin; assay type: cell-based; conditions: 6 μM
Method in brief: as §4

HTR1A = assay: PathHunter β-arrestin; assay type: cell-based; conditions: antagonist mode, 6 μM
Method in brief: as §4

KISS1R = assay: PathHunter β-arrestin; assay type: cell-based; conditions: 6 μM
Method in brief: as §4

MC1R = assay: PathHunter β-arrestin; assay type: cell-based; conditions: 6 μM
Method in brief: as §4

MRGPRX2 = assay: PathHunter β-arrestin; assay type: cell-based; conditions: antagonist mode, 6 μM
Method in brief: as §4

NPY2R = assay: PathHunter β-arrestin; assay type: cell-based; conditions: antagonist mode, 6 μM
Method in brief: as §4

OPRL1 = assay: PathHunter β-arrestin; assay type: cell-based; conditions: antagonist mode, 6 μM
Method in brief: as §1

OPRM1 = assay: PathHunter β-arrestin; assay type: cell-based; conditions: 6 μM
Method in brief: (§5)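 β-Arrestin recruitment to GPCR read by β-galactosidase fragment complementation and chemiluminescence. Agonist: % = 100 × (test − vehicle)/(max control ligand − vehicle), hit at >30% and RLU > baseline + 3 SD. Antagonist, against EC80 agonist: % inhibition = 100 × (1 − (test − vehicle)/(EC80 − vehicle)), hit at >35% and RLU < EC80 − 3 SD.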

P2RY1 = assay: PathHunter β-arrestin; assay type: cell-based; conditions: 6 μM
Method in brief: as §5

P2RY6 = assay: PathHunter β-arrestin; assay type: cell-based; conditions: antagonist mode, 6 μM
Method in brief: as §1

UTR2 = assay: PathHunter β-arrestin; assay type: cell-based; conditions: 6 μM
Method in brief: as §5

MUC5B [1] = assay: TriCEPS ligand-receptor capture; assay type: binding, human; conditions: 10 μg/ml PRP-1
MUC5B [2] = assay: MUC5B ELISA, JJ012 cell lysates; assay type: cell-based; conditions: PRP-1 at 1 μg/ml; human JJ012 cell lysates
Method in brief: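 Cells trypsinized at confluency and seeded in 6-well clusters at 1×10^6 cells/ml. Test compound added to experimental wells only, controls untreated. Overnight at 37°C, 5% CO2. Cells washed in ice-cold PBS with protease inhibitor, lysed in buffer with protease inhibitor (1:100), scraped and spun at 15,000 × g, 4°C. Protein measured in supernatant. MUC5B quantified with a commercial human MUC5B ELISA kit.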

TLR4 = assay: western blot, JJ012 cells; assay type: cell-based, human; conditions: vs untreated control, overnight incubation
[3] = tested on: JJ012 chondrosarcoma cells; assay: immunocytochemistry, PRP-1 localization; assay type: cell-based, human; conditions: PRP-1 antibody, Zenon Alexa Fluor 488; DAPI nuclear stain

Proline rich polypeptide 1 [PRP-1]
GPCR coupling, antagonist mode (GPCR receptors): no indication that PRP-1 was G protein coupled | % Activity (ADORA3; agonist mode): 1% | % Inhibition (ADORA3; antagonist mode): −3% | % Activity (ADRA1B): 1% | % Activity (BDKRB1; agonist mode): 1% | % Inhibition (BDKRB1; antagonist mode): −8% | % Inhibition (C5AR1): 3% | % Inhibition (CALCRL-RAMP3): 1% | % Inhibition (CALCR-RAMP3): −8% | % Inhibition (CCR1): −3% | % Activity (CCR3; agonist mode): 2% | % Inhibition (CCR3; antagonist mode): −3% | % Inhibition (CCR4): 2% | % Inhibition (CCR8): −4% | % Activity (CHRM2; agonist mode): 1% | % Inhibition (CHRM2; antagonist mode): −6% | % Inhibition (CNR1): 2% | % Activity (CXCR3; agonist mode): 1% | % Inhibition (CXCR3; antagonist mode): −1% | % Inhibition (DRD2S): 6% | % Inhibition (EDNRB): −1% | % Inhibition (GPR1): −5% | % Activity (GPR119; agonist mode): 3% | % Inhibition (GPR119; antagonist mode): −1% | % Inhibition (HTR1A): −5% | % Activity (KISS1R; agonist mode): 1% | % Inhibition (KISS1R; antagonist mode): 3% | % Activity (MC1R; agonist mode): −2% | % Inhibition (MC1R; antagonist mode): −2% | % Inhibition (MRGPRX2): −8% | % Inhibition (NPY2R): −2% | % Inhibition (OPRL1): −7% | % Activity (OPRM1; agonist mode): 1% | % Inhibition (OPRM1; antagonist mode): −2% | % Activity (P2RY1; agonist mode): −1% | % Inhibition (P2RY1; antagonist mode): 1% | % Inhibition (P2RY6): 3% | % Activity (UTR2; agonist mode): 3% | % Inhibition (UTR2; antagonist mode): −7% | binding partner detection (MUC5B [1]): detected MUC5B as binding partner with 10 μg/ml PRP-1 treatment | MUC5B presence in cell lysates (MUC5B [2]): 440 ng/mL | protein expression (TLR4): PRP-1 did not have any effect | localization [3]: manifested its presence in the nucleus
